Reference: ChEMBL document CHEMBL4382237, “Design, Synthesis, and Biological Evaluation of 2-Nitroimidazopyrazin-one/-es with Antitubercular and Antiparasitic Activity” (J Med Chem, 2018)
pIC50: −log10 of the molar value. In brackets after ≈: the same amount, converted by molar mass.

Tests used:
Entamoeba histolytica = assay: Antiparasitic activity against Entamoeba histolytica HM-1:IMSS trophozoites after 24 to 48 hrs by CellTiter-Glo luminescent cell viability assay; format: functional, organism-based; conditions: for pIC50: read-out: IC50; for IC50: read-out: pIC50 (converted)
Outline: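 Axenic trophozoites were kept in TYI-S-33 with penicillin (100 U/mL) and streptomycin (100 µg/mL) and harvested in log phase. 5000 parasites per well were exposed to a final 8-point two-fold series of 0.39–50 µM, from 10 mM DMSO stocks. Plates were incubated 24–48 h at 37 °C under anaerobic conditions. ATP luminescence viability was read in triplicate. Percent inhibition is given at the highest concentration tested.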

Giardia intestinalis = assay: Antiparasitic activity against Giardia lamblia WB trophozoites after 24 to 48 hrs by CellTiter-Glo luminescent cell viability assay; conditions: Giardia duodenalis; for IC50: read-out: pIC50 (converted)
[1] = system: Mycobacterium tuberculosis; assay: Antibacterial activity against non-replicating Mycobacterium tuberculosis H37Rv after 5 days under hypoxic condition by resazurin dye-based fluorescence assay; format: functional; conditions: 120 h
Outline: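 Same H37Rv inoculum (OD600 0.001, ~2 x 10^4 CFU/mL) in 7H9S with serially diluted compound. Plates held 5 days at 0.1% oxygen, then resazurin plus Tween-80 added.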

Clostridioides difficile = assay: Antibacterial activity against Clostridium difficile 630 ATCC BAA-1382 by broth microdilution assay; format: functional
Outline: (§1)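 Broth microdilution run essentially per an earlier report. MIC taken as the lowest concentration with no visible growth. Replicates typically agreed within one 2-fold dilution. The median MIC is reported, with a range where the median fell between two tested concentrations.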

HEK293 = assay: Cytotoxicity against HEK293 cells after 24 hrs by resazurin dye-based fluorescence assay; format: cell-based; conditions: human, hek293, 24 h
Outline: (§2)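 HEK293 (3000/well) and HepG2 (5000/well) were grown 24 h in DMEM with 10% FBS at 37 °C, 5% CO2. Cells were then exposed 24 h to a dilution series up to 100 µM (0.5% DMSO). 5 µM resazurin was added for 2 h, read at ex 560/em 590. 1% Triton X-100 served as lysis control. CC50 was derived from the curves.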

Klebsiella pneumoniae = assay: Antibacterial activity against Klebsiella pneumoniae 700603 by broth microdilution assay; format: functional; outline: as §1
Candida albicans = assay: Antifungal activity against Candida albicans ATCC 90028 by broth microdilution assay; format: functional; outline: as §1
Cryptococcus neoformans = assay: Antifungal activity against Cryptococcus neoformans H99 ATCC […] broth microdilution assay; format: functional; conditions: var. grubii H99 ATCC 208821; outline: as §1
[2] = system: Trypanosoma brucei brucei; assay: Antiparasitic activity against bloodstream form of Trypanosoma brucei brucei strain 427 after 48 hrs by resazurin dye-based assay; format: functional, organism-based; conditions: strain 427, 48 h; for pIC50: read-out: IC50; for IC50: read-out: pIC50 (converted)
Escherichia coli = assay: Antibacterial activity against Escherichia coli ATCC 25922 by broth microdilution assay; format: functional; outline: as §1
Acinetobacter baumannii = assay: Antibacterial activity against Acinetobacter baumannii ATCC 19606 by broth microdilution assay; format: functional; conditions: ATCC 19606 = CIP 70.34 = JCM 6841; outline: as §1
HepG2 = assay: Cytotoxicity against human HepG2 cells after 24 hrs by resazurin dye-based fluorescence assay; format: cell-based; conditions: hepg2, 24 h; outline: as §2
[3] = Metabolic stability in CD-1 mouse liver microsomes assessed as parent compound remaining at 3 uM after 2 hrs by LC-MS/MS analysis
[4] = Metabolic stability in human liver microsomes assessed as parent compound remaining at 3 uM after 2 hrs by LC-MS/MS analysis
Staphylococcus aureus = assay: Antibacterial activity against methicillin-resistant Staphylococcus aureus ATCC […] by broth microdilution assay; format: functional
Pseudomonas aeruginosa = assay: Antibacterial activity against Pseudomonas aeruginosa ATCC 27853 by broth microdilution assay; format: functional; outline: as §1
[5] = system: Mycobacterium tuberculosis; assay: Antibacterial activity against Mycobacterium tuberculosis H37Rv after 5 days under normoxic condition by resazurin dye-based fluorescence assay; format: functional, organism-based
Outline: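 H37Rv grown in 7H9/ADC/glycerol/Tyloxapol to mid-exponential phase, diluted to OD600 0.001 (~2 x 10^4 CFU/mL) in 7H9S with serially diluted compound. Incubated 5 days at 37 °C, then resazurin and Tween-80 added. Fluorescence (ex 530/em 590 nm) read after 24 h, normalised to no-drug and no-bacteria wells.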

[6] = Metabolic stability in CD-1 mouse plasma assessed as parent compound remaining at 3 uM after 2 hrs by LC-MS/MS analysis
[7] = Metabolic stability in human plasma assessed as parent compound remaining at 3 uM after 2 hrs by LC-MS/MS analysis

SMILES	pIC50 (Entamoeba histolytica)	pIC50 (Giardia intestinalis)	MIC [1] [µg/mL]	MIC (Clostridioides difficile) [µg/mL]	CC50 (HEK293) [µM]	MIC (Klebsiella pneumoniae) [µg/mL]	IC50 (Giardia intestinalis) [µM]	MIC (Candida albicans) [µg/mL]	MIC (Cryptococcus neoformans) [µg/mL]	pIC50 [2]	IC50 [2] [µM]	MIC (Escherichia coli) [µg/mL]	MIC (Acinetobacter baumannii) [µg/mL]	CC50 (HepG2) [µM]	MIC (Staphylococcus aureus) [µg/mL]	MIC (Pseudomonas aeruginosa) [µg/mL]	MIC [5] [µg/mL]	other results
CCOC(=O)c1nc([N+](=O)[O-])cn1Cc1ccc(OC(F)(F)F)cc1	4.35 to 5.00	5.12 to 5.57	> 32	16 to 64 (≈ 44.5 to […] µM)														
CNC(=O)c1nc([N+](=O)[O-])cn1Cc1ccc(OC(F)(F)F)cc1	4.35 to 5.00	5.12 to 5.57	> 32	16 to 64 (≈ 46.5 to 186 µM)														
O=[N+]([O-])c1cn2ccnc(OCc3ccccc3OC(F)(F)F)c2n1		4.92	> 32		> 100	> 32	12.6	> 32	> 32	< 4.40	> 39.8	> 32	> 32	> 100	> 32	> 32	>32	Stability [3]: < 0.5%; Stability [4]: 51%
Cc1nc(OCc2ccc(OC(F)(F)F)cc2)c2nc([N+](=O)[O-])cn2c1C	4.77	5.07	> 32				7.94			5.00	10						>32	Stability [6]: > 99%; IC50 (Entamoeba histolytica): 15.8 µM; Stability [7]: > 99%; Stability [3]: < 0.5%; Stability [4]: 44%
O=c1c2nc([N+](=O)[O-])cn2ccn1CCN1CCOCC1			> 32		> 100	> 32		> 32	> 32			> 32	> 32	> 100	> 32	> 32	>32	
O=[N+]([O-])c1cn2ccnc(OCCc3ccc(OC(F)(F)F)cc3)c2n1	5.11	5.28	> 32		> 100	> 32	5.01	> 32	> 32			> 32	> 32	> 100	> 32	> 32	>32	
O=c1c2nc([N+](=O)[O-])cn2cc(-c2ccccc2)n1CCO	< 4.30	4.42	> 32		> 75		39.8							> 75				IC50 (Entamoeba histolytica): > 50.1 µM
NC(=O)c1nc([N+](=O)[O-])cn1Cc1cccc(OC(F)(F)F)c1	< 4.60	4.30 to 5.39	> 32	> 64														
O=c1c2nc([N+](=O)[O-])cn2ccn1Cc1ccc(F)cc1F		< 4.30	> 32		> 100	> 32	> 50.1	> 32	> 32	< 4.40	> 39.8	> 32	> 32	> 100	> 32	> 32	16 to 32	
Cc1ccc(Cn2cc([N+](=O)[O-])nc2C(N)=O)cc1	< 4.60	4.30 to 5.39	> 32	> 64														
NC(=O)Cn1ccn2cc([N+](=O)[O-])nc2c1=O		< 4.30	> 32		> 100	> 32	> 50.1	> 32	> 32	< 4.40	> 39.8	> 32	> 32	> 100	> 32	> 32	>32	
O=C(Cn1ccn2cc([N+](=O)[O-])nc2c1=O)N1CCOCC1		< 4.30	> 32		> 100	> 32	> 50.1	> 32	> 32	5.39	3.98	> 32	> 32	> 100	> 32	> 32	>32	
O=C(NCc1cccc(OC(F)(F)F)c1)c1ncc([N+](=O)[O-])[nH]1	5.35 to 5.66	6.30 to 6.70	> 32	4 to 16 (≈ 12.1 to 48.5 µM)														
CN(C)C(=O)c1nc([N+](=O)[O-])cn1Cc1ccc(OC(F)(F)F)cc1	4.35 to 5.00	5.12 to 5.57	> 32	16 to 64 (≈ 44.7 to 179 µM)														
Cc1ccc(CNC(=O)c2nc([N+](=O)[O-])c[nH]2)cc1	5.35 to 5.66	6.30 to 6.70	> 32	4 to 16 (≈ 15.4 to 61.5 µM)														
O=c1c2nc([N+](=O)[O-])cn2ccn1CCO		< 4.30				> 32	> 50.1	> 32	> 32			> 32	> 32		> 32	> 32		
NC(=O)c1nc([N+](=O)[O-])cn1Cc1ccc(F)cc1	< 4.60	4.30 to 5.39	> 32	> 64														
Cc1ncc([N+](=O)[O-])n1CCO [METRONIDAZOLE]	5.37	5.14	> 32	0.5 (≈ 2.92 µM)			7.94			< 4.40	> 39.8							IC50 (Entamoeba histolytica): 3.98 µM
O=C(NCc1ccccc1)c1nc([N+](=O)[O-])c[nH]1	5.35 to 5.66	6.30 to 6.70	> 32	4 to 16 (≈ 16.2 to […] µM)														
O=c1c2nc([N+](=O)[O-])cn2ccn1Cc1ccccc1OC(F)(F)F		5.09	8 (≈ 22.6 µM)		> 100	> 32	7.94	> 32	> 32	5.22	6.31	> 32	> 32	> 100	> 32	> 32	1 (≈ 2.82 µM)	Stability [3]: > 99%; Stability [4]: > 99%
NNC(=O)c1nc([N+](=O)[O-])cn1Cc1ccc(OC(F)(F)F)cc1	4.35 to 5.00	5.12 to 5.57	> 32	16 to 64 (≈ 46.3 to 185 µM)														
NC(=O)c1nc([N+](=O)[O-])cn1Cc1ccccc1	< 4.60	4.30 to 5.39	> 32	> 64														
Cc1c(C)n2cc([N+](=O)[O-])nc2c(=O)n1Cc1cccc(OC(F)(F)F)c1	4.82	5.77	16 to 32 (≈ 41.9 to 83.7 µM)		50.6 to 74.5		1.58			6.40	0.398			26 to 80			1 (≈ 2.62 µM)	IC50 (Entamoeba histolytica): 15.8 µM
CC(=O)OCCn1ccn2cc([N+](=O)[O-])nc2c1=O						> 32		> 32	> 32			> 32	> 32		> 32	> 32		
O=c1c2nc([N+](=O)[O-])cn2ccn1C1CCCCC1		5.28	> 32			> 32	5.01	> 32	> 32	5.85	1.26	> 32	> 32		> 32	> 32	>32	
CC1CC(OC(=O)C(O)c2ccccc2)CC(C)(C)N1C (stereo not given) [EUCATROPINE]																		Stability [7]: 21%
